Source: PubChem BioAssay (Broad Institute)
PAX8 reporter – PAX8 transcriptional activity inhibition | RMG-I TPO-luciferase reporter, SteadyGlo, 24 h | inhibition, % at 12.6 µM | 360,000 compounds, 1.2% hits | AID 652154;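 active means mean replicate inhibition at least 60% with every replicate also reaching 60%; inconclusive means only one of the two criteria is met; inactive means mean below 60% and not all replicates reaching 60%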;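 further: luciferase light reporting Pax8 driven TPO promoter activity; plate controls were median of neutral control wells for no effect and mitoxantrone controls for full effect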
FN deposition inh – fibronectin deposition inhibition. AH1F fibroblasts, Alexa488-fibronectin deposition fluorescence, overnight. inhibition, % at 12.6 µM. 350,000 compounds, 0.086% hits. AID 743247;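 active means mean inhibition across replicates of 30% or more, regardless of how many single replicates reach that level; inconclusive means mean under 30% yet at least half of replicates reach 30%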;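 further: positive control wells lacked labelled fibronectin entirely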
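Schedule: 1 h cell adhesion before compound, then overnight fibronectin incubation; test system: AH1F fibroblast monolayer depositing Alexa488-labelled fibronectin into matrix; quantity: 10000 AH1F cells per well; probe or stimulus: fluorescent fibronectin at 24 nM final; signal: fluorescence, ex 485 nm, em 525 nm; evaluation: percent inhibition as loss of matrix-bound fibronectin fluorescence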
HIV Env fusion – blocks HIV Env-driven cell-cell fusion. HeLa-JRFL Env/CEM21 cell fusion, luciferase. inhibition, % at 12.3 µM. 360,000 compounds, 1.1% hits;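 active means mean replicate inhibition score of at least 50 and every replicate individually at or above 50; inconclusive means only one of the two criteria met; inactive means mean below 50 and not all replicates reaching 50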;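 further: 0% = plate neutral controls and 100% = maraviroc near 300 nM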
EWS-Fli inh – inhibitors of EWS/Fli oncoprotein transcriptional activity; A673 NR0B1-luciferase reporter, viability-normalised; inhibition, % at 12.6 µM; 350,000 compounds, 0.67% hits; AID 651661;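 active means mean inhibition of at least 50% after viability correction, with every replicate also passing that limit; inconclusive means mean reaches 50% but only one of two replicates passes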;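 further: firefly luciferase signal divided by Alamar Blue viability fluorescence both relative to DMSO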
PGC1a acetyl inh – modulators of PGC1a acetylation; U2OS PGC1a acetylation, AlphaScreen anti-acetyl-lysine; with virally co-expressed GCN5 acetyltransferase; inhibition, % at 15.6 µM; 350,000 compounds, 0.17% hits; AID 651687;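 active means every replicate shows inhibition of at least 40%; inconclusive means mean inhibition at least 40% but some replicate below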;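 further: 0% = neutral control wells and 100% = positive control wells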
F508del corr – CFTR F508del correction in bronchial cells; activity (quench increase), % at 7.58 µM; CFBE cells, YFP halide quenching; stimulated with forskolin plus potentiator P3; % fluorescence drop versus neutral controls; AID 720511; 350,000 compounds, 0.36% hits;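 active means mean added fluorescence quench of at least 8% versus neutral control, with both replicates also reaching 8%; inconclusive means only one of the mean or replicate conditions met; inactive means mean below 8% and not both replicates reaching 8%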;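 further: cells transiently co-express mutant CFTR-F508del with the halide-sensitive YFP; corrector assay measuring rescue of mutant channel to the surface after 24 h compound exposure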
Numbers without * were called inactive; [ ] = another dose, or the depositor's remark. Sampled rows, rich in hits. Any-hit rate of the full collection: about 2.3%.

Screening COc1ccc(OC(=O)N(C)C[C@@H]2OCc3ccccc3-c3ccccc3C(=O)N([C@@H](C)CO)C[C@H]2C)cc1 returned PAX8 reporter 14, FN deposition inh -2, HIV Env fusion -9[16.7 µM], EWS-Fli inh 5, PGC1a acetyl inh -10 and F508del corr -1.
Screening CCCCC(=O)NC(c1cccs1)c1cc(Cl)c2cccnc2c1O (stereo unspecified) returned PAX8 reporter inconclusive, FN deposition inh 23, HIV Env fusion 0, EWS-Fli inh 39, PGC1a acetyl inh -12 and F508del corr -3.
Screening COc1ccc2c3c([nH]c2c1)[C@@H](CO)N(C(=O)CN(C)C)CC31CCN(CC2CCCCC2)CC1 returned EWS-Fli inh 7, PGC1a acetyl inh -18 and F508del corr 0.
For O=C1C=C(N2CCCCC2)c2ccccc2C1=O the results were PAX8 reporter 87*, FN deposition inh 0, HIV Env fusion inconclusive, EWS-Fli inh -2, PGC1a acetyl inh -25 and F508del corr -5.
Screening CC(C)CC#Cc1ccc2c(c1)O[C@H](CN(C)Cc1ccncc1)[C@@H](C)CN([C@@H](C)CO)S2(=O)=O returned PAX8 reporter 73*, HIV Env fusion 38[16.7 µM], EWS-Fli inh 36, PGC1a acetyl inh 0 and F508del corr 2.
Cc1cc(C)n(C(=O)c2ccc([N+](=O)[O-])cc2N)n1 was read as PAX8 reporter -29, FN deposition inh 1, HIV Env fusion -15, EWS-Fli inh 3, PGC1a acetyl inh 44* and F508del corr 1.
For Cn1cccc1/C=C1\Cc2ccccc2C1=O the results were PAX8 reporter -106, FN deposition inh 11, HIV Env fusion -95, EWS-Fli inh -82, PGC1a acetyl inh 2 and F508del corr -1.
CN1[C@H](C(=O)NCc2ccccn2)[C@@H](CO)[C@@H]2Cn3c(ccc(-c4cccc(F)c4)c3=O)[C@@H]21 was read as HIV Env fusion -60[16.7 µM] and EWS-Fli inh 8.
`C[C@H]1CN([C@@H](C)CO)C(=O)c2cc(-c3cccnc3)cnc2O[C@@H]1CN(C)C(=O)Cc1cccnc1` gave FN deposition inh -2, HIV Env fusion 3[16.7 µM], EWS-Fli inh -13, PGC1a acetyl inh -3 and F508del corr -2.
C=CC[C@@H](CC(=O)N(CCO)Cc1ccccc1)C(=O)NC[C@H](OC(=O)[C@@H](CC=C)Cc1ccc(F)cc1)c1ccccc1 was read as PAX8 reporter 84*, FN deposition inh -8, HIV Env fusion -2, EWS-Fli inh -2 and F508del corr 1.
Screening COc1ccccc1S(=O)(=O)N[C@H]1CC[C@H](CCNC(=O)C2CCC2)O[C@@H]1CO returned PAX8 reporter -8, HIV Env fusion 6[16.7 µM], EWS-Fli inh 10, PGC1a acetyl inh 1 and F508del corr 0.
Screening COCC(=O)Nc1ccc2c(c1)C(=O)N(C)[C@H]1CC[C@@H](CC(=O)NCc3ccccc3)O[C@@H]1CO2 returned PAX8 reporter -2, FN deposition inh -16, HIV Env fusion -4[16.7 µM], EWS-Fli inh -4, PGC1a acetyl inh -8 and F508del corr -1.
`COc1ccc2c3c(n(C)c2c1)[C@H](CO)N(C(=O)Nc1ccc(F)cc1)CC31CCN(Cc2cccc(F)c2)CC1` gave HIV Env fusion 47[16.7 µM], EWS-Fli inh 30 and F508del corr 4.
Screening C[C@@H]1CCCCO[C@H](CN(C)C(=O)Nc2ccc(C(F)(F)F)cc2)[C@@H](C)CN([C@@H](C)CO)C(=O)c2cc(NS(=O)(=O)c3ccccc3)ccc2O1 returned PAX8 reporter 81*, FN deposition inh -15, HIV Env fusion 46[16.7 µM], EWS-Fli inh 7, PGC1a acetyl inh 5 and F508del corr 0.
`CN1C(=O)c2cc(NC(=O)c3cccc(F)c3)ccc2OC[C@H]2O[C@@H](CC(=O)NCc3ccccc3)CC[C@H]21` gave PAX8 reporter 14, FN deposition inh -5, HIV Env fusion 31[16.7 µM], EWS-Fli inh 6, PGC1a acetyl inh -25 and F508del corr 1.
For CC[C@@]12C(=O)N(c3cccc(Br)c3)C(=O)N1[C@H](c1ccc(F)cc1)[C@@H]1C(=O)N(C3CCCCC3)C(=O)[C@@H]12 the results were PAX8 reporter 9, FN deposition inh -17, HIV Env fusion 93*, EWS-Fli inh 3, PGC1a acetyl inh 4 and F508del corr 3.
For COC(=O)C1=C(C)NC2=C(C(=O)CCC2)C1c1cn(Cc2ccc(Cl)cc2Cl)nc1-c1ccccc1 (stereo unspecified) the results were FN deposition inh 0, HIV Env fusion 110* and PGC1a acetyl inh -8.
C[C@H](CO)N1C[C@H](C)[C@H](CN(C)CC2CCCCC2)OCCCC[C@H](C)Oc2ccc(NS(=O)(=O)c3ccc(Cl)cc3)cc2C1=O was read as PAX8 reporter 29, HIV Env fusion 9[16.7 µM], EWS-Fli inh 65*, PGC1a acetyl inh 8 and F508del corr -1.
`CC(C)(C)c1ccc(-c2noc(CCC(=O)NCC3CCCO3)n2)cc1` (stereo unspecified) gave FN deposition inh -4, HIV Env fusion 75* and PGC1a acetyl inh -15.
Screening Cc1ccc(S(=O)(=O)Nc2ccc3c(c2)C(=O)N([C@H](C)CO)C[C@@H](C)[C@H](CN(C)C(=O)C2CCCCC2)OCCCC[C@H](C)O3)cc1 returned PAX8 reporter 75*, FN deposition inh 4, HIV Env fusion 15[16.7 µM], EWS-Fli inh 13, PGC1a acetyl inh 1 and F508del corr -2.
`COc1ccc(C)cc1NC(=O)CSc1nnc(CC(=O)Nc2cccc(C(F)(F)F)c2)n1C` gave FN deposition inh 14, HIV Env fusion 80* and PGC1a acetyl inh -6.
Screening C[C@@H]1CN([C@H](C)CO)C(=O)c2cc(Br)cnc2O[C@H]1CN(C)Cc1ccncc1 returned FN deposition inh -6, HIV Env fusion -31[16.7 µM], EWS-Fli inh 0, PGC1a acetyl inh -2 and F508del corr 1.
`O=C(CCCN1C(=O)/C(=C/c2ccccc2Cl)SC1=S)N1CCCC1` gave PAX8 reporter -4, FN deposition inh 5, HIV Env fusion 4, EWS-Fli inh 3, PGC1a acetyl inh -14 and F508del corr 0.
Cc1ccc(NC(=O)c2c(C(F)(F)F)nn(C)c2SCc2ccc(Cl)cc2)cc1C was read as FN deposition inh -11, HIV Env fusion 54 and PGC1a acetyl inh -60.
COCC#Cc1cnc2c(c1)C(=O)N([C@H](C)CO)C[C@H](C)[C@@H](CN(C)Cc1ccc(F)cc1)O2 was read as FN deposition inh -3, HIV Env fusion 2[16.7 µM], EWS-Fli inh -15, PGC1a acetyl inh 0 and F508del corr -2.
O=C(CSc1nc2ncc(Cl)cc2[nH]1)c1c[nH]c2ccccc12 was read as PAX8 reporter 22, FN deposition inh 33*, HIV Env fusion -18, EWS-Fli inh 5, PGC1a acetyl inh 4 and F508del corr 0.
For C[C@@H]1CCCCO[C@@H](CN(C)Cc2ccc(Cl)c(Cl)c2)[C@H](C)CN([C@@H](C)CO)C(=O)c2cc(NC(=O)Nc3ccc(C(F)(F)F)cc3)ccc2O1 the results were PAX8 reporter 91*, HIV Env fusion -5[16.7 µM], EWS-Fli inh -8, PGC1a acetyl inh -8 and F508del corr -2.
COc1ccc2nc(C)cc(SCC(=O)Nc3c(C)cccc3C)c2c1 was read as PAX8 reporter -13, HIV Env fusion 8 and EWS-Fli inh 74*.
